Results reported in publication PMC5689172 (Biochemistry and Biophysics Reports, 2016).
In brackets after ≈: the same amount, converted by molar mass. Where two headings read alike, the source gives them in different places.

Tests used:
[1] = system: M. luteus ATCC 10240; test: Antimicrobial activity, agar dilution method; format: cell-based; conditions: Micrococcus luteus, ATCC10240
Procedure, shortened: (§1)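 Test compound in DMSO, mixed with Mueller–Hinton broth, two-fold serially diluted, and incorporated into MH agar at final 0.25–256 μg/mL. Agar with 0.5% DMSO served as reagent control. Organisms were grown overnight in MH broth at 37 °C, diluted in normal saline to 0.5 McFarland (1.5×10⁸ CFU/mL), and inoculated onto plates. Plates were incubated at 37 °C for 24–48 h, then MIC was recorded.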

[2] = system: S. putrefaciens ATCC 8071; test: Antimicrobial activity, agar dilution method; format: cell-based; conditions: Shewanella putrefaciens, ATCC8071
Procedure, shortened: as §1

[3] = system: B. subtilis ATCC 6633; test: Antimicrobial activity, agar dilution method; format: cell-based; conditions: Bacillus subtilis, ATCC6633
Procedure, shortened: as §1

[4] = system: S. epidermidis ATCC 12228; test: Antimicrobial activity, agar dilution method; format: cell-based; conditions: Staphylococcus epidermidis, ATCC12228
Procedure, shortened: as §1

[5] = system: S. cerevisiae ATCC 2601; test: Antimicrobial activity, agar dilution method; format: cell-based; conditions: Saccharomyces cerevisiae, ATCC2601
Procedure, shortened: as §1

[6] = system: P. shigelloides; test: Antimicrobial activity, agar dilution method; format: cell-based; conditions: Plesiomonas shigelloides, P. shigelloides; agar dilution
[7] = system: B. cereus; test: Antimicrobial activity, agar dilution method; format: cell-based; conditions: Bacillus cereus
Procedure, shortened: as §1

[8] = system: P. aeruginosa ATCC 27853; test: Antimicrobial activity, agar dilution method; format: cell-based, Pseudomonas aeruginosa; conditions: Pseudomonas aeruginosa, ATCC27853
Procedure, shortened: as §1

[9] = system: E. faecalis ATCC 29212; test: Antimicrobial activity, agar dilution method; format: cell-based; conditions: Enterococcus faecalis, ATCC29212
Procedure, shortened: as §1

[10] = system: S. dysenteriae; test: Antimicrobial activity, agar dilution method; format: cell-based; conditions: Shigella dysenteriae
Procedure, shortened: as §1

[11] = system: A. hydrophila; test: Antimicrobial activity, agar dilution method; format: cell-based; conditions: Aeromonas hydrophila
Procedure, shortened: as §1

[12] = system: M. morganii; test: Antimicrobial activity, agar dilution method; format: cell-based; conditions: Morganella morganii
Procedure, shortened: as §1

[13] = system: S. aureus ATCC 25923; test: Antimicrobial activity, agar dilution method; format: cell-based; conditions: Staphylococcus aureus, ATCC25923
Procedure, shortened: as §1

[14] = system: E. faecalis ATCC 33186; test: Antimicrobial activity, agar dilution method; format: cell-based; conditions: Enterococcus faecalis, ATCC33186
Procedure, shortened: as §1

[15] = system: Gram-positive bacteria; test: Antimicrobial activity, agar dilution method, summarised over the group; format: cell-based
Procedure, shortened: as §1

[16] = system: S. Typhimurium ATCC 13311; test: Antimicrobial activity, agar dilution method; format: cell-based; conditions: Salmonella enterica, ATCC13311|TYPHIMURIUM
Procedure, shortened: as §1

[17] = system: K. pneumoniae ATCC 700603; test: Antimicrobial activity, agar dilution method; format: cell-based; conditions: Klebsiella pneumoniae, ATCC700603
Procedure, shortened: as §1

[18] = system: E. coli ATCC 25922; test: Antimicrobial activity, agar dilution method; format: cell-based; conditions: Escherichia coli, ATCC25922
Procedure, shortened: as §1

[19] = system: S. Choleraesuis ATCC 10708; test: Antimicrobial activity, agar dilution method; format: cell-based; conditions: Salmonella enterica, ATCC10708|CHOLERAESUIS
Procedure, shortened: as §1

[20] = system: C. diphtheriae NCTC 10356; test: Antimicrobial activity, agar dilution method; format: cell-based; conditions: Corynebacterium diphtheriae, NCTC10356
Procedure, shortened: as §1

[21] = system: S. marcescens ATCC 8100; test: Antimicrobial activity, agar dilution method; format: cell-based; conditions: Serratia marcescens, ATCC8100
Procedure, shortened: as §1

[22] = system: L. monocytogenes; test: Antimicrobial activity, agar dilution method; format: cell-based; conditions: Listeria monocytogenes
Procedure, shortened: as §1

[23] = Cytotoxicity, MTT assay; format: cell-based; conditions: human, MRC-5 cells (normal embryonic lung cell line)
[24] = system: S. aureus ATCC 29213; test: Antimicrobial activity, agar dilution method; format: cell-based; conditions: Staphylococcus aureus, ATCC29213
Procedure, shortened: as §1

[25] = system: C. freundii; test: Antimicrobial activity, agar dilution method; format: cell-based; conditions: Citrobacter freundii
Procedure, shortened: as §1

[26] = system: A. xylosoxidans ATCC 27061; test: Antimicrobial activity, agar dilution method; format: cell-based; conditions: Achromobacter xylosoxidans, ATCC27061
Procedure, shortened: as §1

[27] = system: S. Enteritidis; test: Antimicrobial activity, agar dilution method; format: cell-based; conditions: Salmonella enterica
Procedure, shortened: as §1

[28] = Antioxidant activity, DPPH radical scavenging assay; format: biochemical; conditions: for IC50: read-out: RSA IC50, 30 min, 517 nm
Procedure, shortened: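 Sample solution (test compound, 1 mg/mL in DMSO) was mixed with 0.1 mM DPPH in methanol and kept 30 min in the dark. Absorbance was read at 517 nm. Radical scavenging activity (%) = [1 − Abs(sample)/Abs(control)] × 100. α-Tocopherol was the positive control.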

[29] = system: C. albicans ATCC 90028; test: Antimicrobial activity, agar dilution method; format: cell-based; conditions: Candida albicans, ATCC90028
Procedure, shortened: as §1

[30] = system: P. stutzeri ATCC 17587; test: Antimicrobial activity, agar dilution method; format: cell-based, Pseudomonas stutzeri; conditions: Stutzerimonas stutzeri, ATCC17587
Procedure, shortened: as §1

[31] = system: E. coli; conditions: cited from earlier work
[32] = system: twenty-seven strains of microorganisms; format: cell-based
Procedure, shortened: as §1

[33] = system: Gram-negative bacteria; test: Antimicrobial activity, agar dilution method, summarised over the group; format: cell-based
Procedure, shortened: as §1

[34] = system: P. aeruginosa; conditions: anti-biofilm agent; cited from earlier work
[35] = system: diploid fungi and yeast; test: Antimicrobial activity, agar dilution method, summarised over the group; format: cell-based, Candida albicans; conditions: Saccharomyces cerevisiae, ATCC2601|ATCC90028
Procedure, shortened: as §1

[36] = system: MRC-5 cell line; test: Cytotoxicity, MTT assay; format: cell-based; conditions: MRC-5 normal cells, MTT

| Structure (SMILES) | MIC [1] [µM] | MIC [2] [µM] | MIC [3] [µM] | MIC [4] [µM] | MIC [5] [µM] | MIC [6] [µM] | MIC [7] [µM] | MIC [8] [µM] | MIC [9] [µM] | MIC [10] [µM] | MIC [11] [µM] | MIC [12] [µM] | MIC [13] [µM] | MIC [14] [µM] | MIC [16] [µM] | MIC [17] [µM] | MIC [18] [µM] | MIC [19] [µM] | MIC [20] [µM] | MIC [21] [µM] | also measured |
| --- | --- | --- | --- | --- | --- | --- | --- | --- | --- | --- | --- | --- | --- | --- | --- | --- | --- | --- | --- | --- | --- |
| Oc1c(I)cc(Cl)c2cccnc12 [CQ (6), clioquinol] | 26.2 (≈ 8 µg/mL) | 26.2 (≈ 8 µg/mL) | 26.2 (≈ 8 µg/mL) | 26.2 (≈ 8 µg/mL) | 26.2 (≈ 8 µg/mL) | 26.2 (≈ 8 µg/mL) | 26.2 (≈ 8 µg/mL) | > 838 | 26.2 (≈ 8 µg/mL) | 838 (≈ 256 µg/mL) | 26.2 (≈ 8 µg/mL) | 838 (≈ 256 µg/mL) | 26.2 (≈ 8 µg/mL) | 26.2 (≈ 8 µg/mL) | 838 (≈ 256 µg/mL) | > 838 | 26.2 (≈ 8 µg/mL) | > 838 | 26.2 (≈ 8 µg/mL) | 26.2 (≈ 8 µg/mL) | MIC [15]: 26.2 µM (≈ 8 µg/mL); MIC [22]: 26.2 µM (≈ 8 µg/mL); IC50 at 48 h [23]: 76.17 ± 0.23 µM; MIC [24]: 26.2 µM (≈ 8 µg/mL); MIC [25]: 419 µM (≈ 128 µg/mL); MIC [26]: 26.2 µM (≈ 8 µg/mL); MIC [27]: 105 µM (≈ 32 µg/mL); IC50 [28]: 366 µM; MIC [29]: 26.2 µM (≈ 8 µg/mL); MIC [30]: 105 µM (≈ 32 µg/mL) |
| O=[N+]([O-])c1ccc(O)c2ncccc12 [NQ (2), Nitroxoline] | 10.5 (≈ 2 µg/mL) | 10.5 (≈ 2 µg/mL) | 42.1 (≈ 8 µg/mL) | 42.1 (≈ 8 µg/mL) | 42.1 (≈ 8 µg/mL) | 42.1 (≈ 8 µg/mL) | 21 (≈ 4 µg/mL) | 84.1 (≈ 16 µg/mL) | 42.1 (≈ 8 µg/mL) | 21 (≈ 4 µg/mL) | 5.26 (≈ 1 µg/mL) | 42.1 (≈ 8 µg/mL) | 42.1 (≈ 8 µg/mL) | 42.1 (≈ 8 µg/mL) | 21 (≈ 4 µg/mL) | 84.1 (≈ 16 µg/mL) | 21 (≈ 4 µg/mL) | 84.1 (≈ 16 µg/mL) | 42.1 (≈ 8 µg/mL) | 21 (≈ 4 µg/mL) | MIC [31]: 42.07 µM (≈ 8 µg/mL); MIC ([32]; both the Gram-positive and Gram-negative bacteria): 5.26 to 84.1 µM (≈ 1 to 16 µg/mL); MIC [33]: 5.26 to 84.1 µM (≈ 1 to 16 µg/mL); MIC [22]: 42.1 µM (≈ 8 µg/mL); IC50 at 48 h [23]: 88.1 ± 2.11 µM; MIC [24]: 42.1 µM (≈ 8 µg/mL); MIC [25]: 21 µM (≈ 4 µg/mL); MIC [26]: 21 µM (≈ 4 µg/mL); MIC [27]: 21 µM (≈ 4 µg/mL); antioxidant activity in words [28]: inactive antioxidants; MIC [29]: 42.1 µM (≈ 8 µg/mL); MIC [34]: 84.14 to 168.28 µM; MIC [30]: 10.5 µM (≈ 2 µg/mL) |
| Nc1ccc(O)c2ncccc12 [5-amino-8HQ (8), 5-Amino-8-hydroxyquinoline] | 275 (≈ 44 µg/mL) | 1100 (≈ 176 µg/mL) | 275 (≈ 44 µg/mL) | 275 (≈ 44 µg/mL) | 1100 (≈ 176 µg/mL) | 1100 (≈ 176 µg/mL) | 275 (≈ 44 µg/mL) | 1100 (≈ 176 µg/mL) | 1100 (≈ 176 µg/mL) | 1100 (≈ 176 µg/mL) | 275 (≈ 44 µg/mL) | 1100 (≈ 176 µg/mL) | 275 (≈ 44 µg/mL) | 1100 (≈ 176 µg/mL) | 1100 (≈ 176 µg/mL) | 1100 (≈ 176 µg/mL) | 1100 (≈ 176 µg/mL) | 1100 (≈ 176 µg/mL) | 1100 (≈ 176 µg/mL) | 1100 (≈ 176 µg/mL) | MIC [33]: 1100 µM (≈ 176 µg/mL); MIC [35]: ≥ 645 µM; MIC [22]: 275 µM (≈ 44 µg/mL); IC50 at 48 h [23]: 22.1 ± 1.02 µM; MIC [24]: 275 µM (≈ 44 µg/mL); MIC [25]: 1100 µM (≈ 176 µg/mL); MIC [26]: 549 µM (≈ 88 µg/mL); MIC [27]: 1100 µM (≈ 176 µg/mL); IC50 [28]: 8.71 µM; MIC [29]: 1100 µM (≈ 176 µg/mL); MIC [30]: 1100 µM (≈ 176 µg/mL) |
| Oc1c(I)cc(I)c2cccnc12 [Iodoquinol (7), iodoquinol] | 322 (≈ 128 µg/mL) | 645 (≈ 256 µg/mL) | 80.6 (≈ 32 µg/mL) | 645 (≈ 256 µg/mL) | > 645 | 645 (≈ 256 µg/mL) | 645 (≈ 256 µg/mL) | > 645 | > 645 | 645 (≈ 256 µg/mL) | 645 (≈ 256 µg/mL) | > 645 | 645 (≈ 256 µg/mL) | > 645 | > 645 | > 645 | > 645 | > 645 | > 645 | > 645 | MIC ([32]; most of the bacterial strains / most of the tested microorganisms): ≥ 645 µM; MIC [33]: ≥ 645 µM; MIC [35]: ≥ 645 µM; MIC [22]: 645 µM (≈ 256 µg/mL); cytotoxicity in words [36]: non-cytotoxic; MIC [24]: 645 µM (≈ 256 µg/mL); MIC [25]: > 645 µM; MIC [26]: > 645 µM; MIC [27]: > 645 µM; MIC [29]: 645 µM (≈ 256 µg/mL); MIC [30]: > 645 µM |
